Measured values from ChEMBL document CHEMBL2163317, “Selective inhibition of the tumor marker aldo-keto reductase family member 1B10 by oleanolic acid” (J Nat Prod, 2011).
The source made the active and inactive calls. No cut-off for these calls is given here.

Legend:
[1] = target: T1, Aldo-keto reductase family 1 member B10 (Homo sapiens, UniProt O60218); assay: Inhibition of reductase activity of N-terminal 6His-tagged human AKR1B10 expressed in Escherichia coli BL21(DE3) assessed as pyridine-3-aldehyde reduction
Method in brief: (§1)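 Forward reductase assay at 25 C with purified recombinant enzyme from E. coli BL21(DE3) pLysS. Buffer was 0.1 M potassium phosphate pH 7.4 with 0.1 mM NADPH and 0.2 mM pyridine-3-aldehyde. Rate read as NADPH absorbance change at 340 nm. IC50 reported as mean of at least three determinations. Selectivity is the AKR1B1 IC50 divided by the AKR1B10 IC50.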
Target sequence in this assay (O60218 whole entry): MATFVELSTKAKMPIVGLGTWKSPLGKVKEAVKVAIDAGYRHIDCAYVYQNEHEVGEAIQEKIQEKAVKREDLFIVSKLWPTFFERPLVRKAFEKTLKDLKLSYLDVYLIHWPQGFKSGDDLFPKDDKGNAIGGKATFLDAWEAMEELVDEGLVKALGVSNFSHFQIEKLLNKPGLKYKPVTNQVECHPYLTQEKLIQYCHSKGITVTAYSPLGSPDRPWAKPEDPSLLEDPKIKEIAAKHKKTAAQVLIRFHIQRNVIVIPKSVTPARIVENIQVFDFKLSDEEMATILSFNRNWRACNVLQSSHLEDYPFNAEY

[2] = target: Aldo-keto reductase family 1 member B1 (Homo sapiens, UniProt P15121); assay: Inhibition of reductase activity of N-terminal 6His-tagged human recombinant AKR1B1 expressed in Escherichia coli BL21(DE3) assessed as assessed as pyridine-3-aldehyde reduction; method in brief: as §1
Homo sapiens = species on record: Homo sapiens; assay: Selectivity ratio of IC50 for human recombinant AKR1B1 to IC50 for human AKR1B10; method in brief: as §1
[3] = target: T1, Aldo-keto reductase family 1 member B10; assay: Inhibition of N-terminal 6His-tagged human AKR1B10 overexpressed in human HeLa cells assessed as inhibition of […] at 1 uM pretreated for 2 hrs before [1-14C]farnesol challenge measured after 6 hrs; assay type: cell-based
Method in brief: (§2)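 HeLa cells were transfected with a pGW1 plasmid carrying AKR1B10 cDNA. Culture was DMEM with 10% FBS at 37 C and 5% CO2. Cells were pretreated with inhibitor for 2 h, then incubated with 20 μM [1-14C] labelled substrate for 6 h. Inhibition of farnesal reduction is the mean of duplicate experiments.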
Target sequence in this assay (O60218 whole entry, looked up): as the sequence (O60218 whole entry) above

HT-29 [4] = assay: Cytotoxicity against human HT-29 cells at 10 uM after 96 hrs by trypan blue exclusion assay; assay type: functional, cell-based
HT-29 [5] = assay: Cytotoxicity against human mitomycin C-resistant HT-29 cells assessed as growth inhibition after 96 hrs by trypan blue exclusion assay; assay type: functional, cell-based
HT-29 [6] = assay: Cytotoxicity against human HT-29 cells at 30 uM after 96 hrs by trypan blue exclusion assay; assay type: functional, cell-based
HT-29 [7] = assay: Cytotoxicity against human HT-29 cells after 96 hrs by trypan blue exclusion assay; assay type: functional; settings: HT-29, 96 h, read-out: LD50 (the source's name)
HT-29 [8] = assay: Inhibition of AKR1B10 mRNA expression in human HT-29 cells at 3 to 30 uM after 24 hrs by RT-PCR analysis; assay type: functional, cell-based
Method in brief: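 HT29 cells were treated for 24 h with 3, 10 and 30 μM compound. Total RNA was then extracted, and AKR1B10 mRNA was analysed by reverse transcription-PCR.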

DNA polymerase beta = DNA polymerase beta (Homo sapiens, UniProt P06746); assay: Inhibition of DNA polymerase beta
Phospholipase A2 = Phospholipase A2 (Homo sapiens, UniProt P04054); assay: Inhibition of phospholipase A2
[9] = target: T1, Aldo-keto reductase family 1 member B10; assay: Inhibition of N-terminal 6His-tagged human AKR1B10 overexpressed in human HeLa cells assessed as inhibition of […] pretreated for 2 hrs before [1-14C]farnesol challenge measured after 6 hrs; assay type: cell-based; method in brief: as §2
Target sequence in this assay (O60218 whole entry, looked up): as the sequence (O60218 whole entry) above

[10] = target: T1, Aldo-keto reductase family 1 member B10; assay: Competitive inhibition of dehydrogenase activity of N-terminal 6His-tagged human AKR1B10 expressed in Escherichia coli BL21(DE3) assessed as NADP+-linked geraniol oxidation
Target sequence in this assay (O60218 whole entry): as above

[11] = target: Aldo-keto reductase family 1 member B10 (Homo sapiens, UniProt O60218, K125L); assay: Competitive inhibition of dehydrogenase activity of N-terminal 6His-tagged human AKR1B10 K125L mutant expressed in Escherichia coli BL21(DE3) assessed as NADP+-linked geraniol oxidation
[12] = target: Aldo-keto reductase family 1 member B10 (Homo sapiens, UniProt O60218, V301L); assay: Competitive inhibition of dehydrogenase activity of N-terminal 6His-tagged human AKR1B10 V301L mutant expressed in Escherichia coli BL21(DE3) assessed as NADP+-linked geraniol oxidation
[13] = target: Aldo-keto reductase family 1 member B10 (Homo sapiens, UniProt O60218, Q303S); assay: Competitive inhibition of dehydrogenase activity of N-terminal 6His-tagged human AKR1B10 Q303S mutant expressed in Escherichia coli BL21(DE3) assessed as NADP+-linked geraniol oxidation
[14] = target: Aldo-keto reductase family 1 member B10 (Homo sapiens, UniProt O60218, W220Y); assay: Competitive inhibition of dehydrogenase activity of N-terminal 6His-tagged human AKR1B10 W220Y mutant expressed in Escherichia coli BL21(DE3) assessed as NADP+-linked geraniol oxidation
[15] = target: T1, Aldo-keto reductase family 1 member B10; assay: Non-competitive inhibition of reductase activity of N-terminal 6His-tagged human AKR1B10 expressed in Escherichia coli BL21(DE3) assessed as pyridine-3-aldehyde reduction
Target sequence in this assay (O60218 whole entry, looked up): as the sequence (O60218 whole entry) above

Aldo-keto reductase family 1 member B10 (Homo sapiens, UniProt O60218, V301L), sequence (O60218 whole entry V301L): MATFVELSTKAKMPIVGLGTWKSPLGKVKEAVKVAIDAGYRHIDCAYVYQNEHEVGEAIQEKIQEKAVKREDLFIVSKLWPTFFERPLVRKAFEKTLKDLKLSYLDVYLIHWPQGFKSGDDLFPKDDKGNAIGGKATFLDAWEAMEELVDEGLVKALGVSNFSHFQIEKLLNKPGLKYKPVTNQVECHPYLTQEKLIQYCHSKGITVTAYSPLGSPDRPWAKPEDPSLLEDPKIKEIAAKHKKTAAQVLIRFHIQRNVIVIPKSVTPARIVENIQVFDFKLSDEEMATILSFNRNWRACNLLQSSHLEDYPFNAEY
Aldo-keto reductase family 1 member B10 (Homo sapiens, UniProt O60218, Q303S), sequence (O60218 whole entry Q303S): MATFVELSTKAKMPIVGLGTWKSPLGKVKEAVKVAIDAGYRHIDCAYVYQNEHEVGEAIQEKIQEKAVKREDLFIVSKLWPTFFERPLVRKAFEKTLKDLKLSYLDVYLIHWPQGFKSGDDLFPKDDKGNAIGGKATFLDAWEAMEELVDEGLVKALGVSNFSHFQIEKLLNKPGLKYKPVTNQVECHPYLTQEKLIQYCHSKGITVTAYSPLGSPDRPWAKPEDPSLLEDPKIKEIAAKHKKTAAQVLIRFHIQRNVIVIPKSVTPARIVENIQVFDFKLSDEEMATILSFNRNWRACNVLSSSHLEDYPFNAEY
Aldo-keto reductase family 1 member B10 (Homo sapiens, UniProt O60218, W220Y), sequence (O60218 whole entry W220Y): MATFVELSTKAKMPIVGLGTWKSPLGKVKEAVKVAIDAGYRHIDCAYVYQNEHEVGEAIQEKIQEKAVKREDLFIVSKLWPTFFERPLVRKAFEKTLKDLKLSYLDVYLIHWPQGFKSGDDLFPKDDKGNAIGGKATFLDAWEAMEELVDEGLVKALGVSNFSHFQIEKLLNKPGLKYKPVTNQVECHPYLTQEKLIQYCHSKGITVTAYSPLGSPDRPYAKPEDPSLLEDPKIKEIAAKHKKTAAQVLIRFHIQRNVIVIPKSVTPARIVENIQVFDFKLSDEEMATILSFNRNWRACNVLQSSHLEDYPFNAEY
Aldo-keto reductase family 1 member B10 (Homo sapiens, UniProt O60218, K125L), sequence (O60218 whole entry K125L): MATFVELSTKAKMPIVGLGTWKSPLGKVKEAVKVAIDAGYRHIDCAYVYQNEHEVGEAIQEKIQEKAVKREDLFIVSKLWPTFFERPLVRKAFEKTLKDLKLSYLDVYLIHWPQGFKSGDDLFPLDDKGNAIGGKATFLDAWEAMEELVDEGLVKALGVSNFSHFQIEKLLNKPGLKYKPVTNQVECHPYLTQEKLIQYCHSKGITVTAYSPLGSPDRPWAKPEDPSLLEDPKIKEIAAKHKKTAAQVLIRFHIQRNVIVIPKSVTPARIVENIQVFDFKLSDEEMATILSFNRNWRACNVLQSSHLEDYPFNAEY
Phospholipase A2, sequence (P04054 whole entry): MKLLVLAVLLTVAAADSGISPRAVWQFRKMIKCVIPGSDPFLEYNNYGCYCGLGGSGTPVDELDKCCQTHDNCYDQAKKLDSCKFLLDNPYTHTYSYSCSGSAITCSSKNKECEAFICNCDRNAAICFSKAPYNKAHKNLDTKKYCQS

SMILES	IC50 [1]	IC50 [2]	Ratio IC50 (Homo sapiens)	further results
C[C@H]1[C@H](C)CC[C@]2(C(=O)O)CC[C@]3(C)C(=CC[C@@H]4[C@@]5(C)C[C@@H](O)[C@H](O)[C@@](C)(CO)[C@@H]5CC[C@]43C)[C@H]12 [ASIATIC ACID]	5.9 µM	34 µM	6	–
C=C(C)[C@@H]1CC[C@]2(C(=O)O)CC[C@]3(C)[C@H](CC[C@@H]4[C@@]5(C)CC[C@H](O)C(C)(C)[C@@H]5CC[C@]43C)[C@@H]12 [BETULINIC ACID]	2 µM	11 µM	6	–
CC1(C)[C@@H](O)CC[C@]2(C)[C@H]3C(=O)C=C4[C@@H]5C[C@@](C)(C(=O)O)CC[C@]5(C)CC[C@@]4(C)[C@]3(C)CC[C@@H]12 [ENOXOLONE]	4.9 µM	280 µM	57	inhibition [3]: Active
CC1(C)CC[C@]2(CO)CC[C@]3(C)C(=CC[C@@H]4[C@@]5(C)CC[C@H](O)C(C)(C)[C@@H]5CC[C@]43C)[C@@H]2C1 [ERYTHRODIOL]	30 µM	84 µM	3	–
C[C@H](CCC(=O)O)[C@H]1CC[C@H]2[C@@H]3CC[C@@H]4C[C@@H](O)CC[C@]4(C)[C@H]3CC[C@]12C [ISOLITHOCHOLIC ACID]	–	–	–	Ki [1]: 0.015 µM
CC1(C)CC[C@]2(C(=O)O)CC[C@]3(C)C(=CC[C@@H]4[C@@]5(C)C[C@@H](O)[C@H](O)C(C)(C)[C@@H]5CC[C@]43C)[C@@H]2C1 [MASLINIC ACID]	0.63 µM	72 µM	114	–
CC1(C)CC[C@]2(C(=O)O)CC[C@]3(C)C(=CC[C@@H]4[C@@]5(C)CC[C@H](O)C(C)(C)[C@@H]5CC[C@]43C)[C@@H]2C1 [OLEANOLIC_ACID]	–	124 µM	–	inhibition [3]: Active; Activity (HT-29 [4]): Active; growth inhibition (GI) (HT-29 [5]): Dose-dependent effect; Activity (HT-29 [6]): Active; CC50 (HT-29 [7]): 180 µM; inhibition (HT-29 [8]): inactive; IC50 (DNA polymerase beta): 3 µM; IC50 (Phospholipase A2): 3 µM
COc1ccc2c(C(=S)N(C)CC(=O)O)cccc2c1C(F)(F)F [TOLRESTAT]	–	–	–	inhibition [9]: Active; Ki [1]: 0.05 µM; Activity (HT-29 [6]): Active
C[C@H]1[C@H](C)CC[C@]2(C(=O)O)CC[C@]3(C)C(=CC[C@@H]4[C@@]5(C)CC[C@H](O)C(C)(C)[C@@H]5CC[C@]43C)[C@H]12 [URSOLIC ACID]	4 µM	41 µM	10	Ki [10]: 2 µM; Ki [11]: 2.8 µM; Ki [12]: 2.1 µM; Ki [13]: 3.7 µM; Ki [14]: 6 µM; inhibition [15]: Active
